How the values were obtained:
[1] = system: Jurkat; experiment: Cell toxicity against jurkat cells determined using MTT assay; format: functional, cell-based; details: Homo sapiens
In short: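 Jurkat cells, MTT (3-[4,5-dimethylthiazol-2-yl]-2,5-diphenyltetrazolium bromide) read-out. The value is the µM concentration that inhibited growth by 50% of control.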

[2] = target: Tumor necrosis factor (Homo sapiens, UniProt P01375); experiment: The compound was tested in vitro for inhibitory activity against Tumor necrosis factor alpha from human PMBC cell line by ELISA test.; format: functional, cell-based
Tumor necrosis factor, sequence (P01375 whole entry): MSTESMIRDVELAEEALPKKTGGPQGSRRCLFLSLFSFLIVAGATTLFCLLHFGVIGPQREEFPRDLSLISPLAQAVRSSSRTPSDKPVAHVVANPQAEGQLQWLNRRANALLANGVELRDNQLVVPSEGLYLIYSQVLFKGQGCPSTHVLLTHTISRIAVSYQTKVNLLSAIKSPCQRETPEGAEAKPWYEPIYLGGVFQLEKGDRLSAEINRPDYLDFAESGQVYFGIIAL
In short: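 PBMC isolated from heparinized normal human blood by Ficoll-Histopaque, cultured in RPMI 1640 with 20% autologous plasma and L-glutamine. Compounds were added at 2× in an equal volume, 60 min preincubation, then LPS stimulation. Supernatant was taken 18 h later. TNFα sandwich ELISA (2 µg/mL mouse anti-human capture, BSA block, 2 h at 37 °C), standard curve. IC50 is the µM concentration giving 50% inhibition versus control; a subset was run in ≥3 separate experiments.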

CCOC(=O)CCCn1ccc2cc(OC(=O)OCC)c(OC(=O)OCC)cc2c1=O
IC50 [1]: 40 µM | IC50 [2]: 11 µM

CNC(=O)CCCn1ccc2cc(OC)c(OC)cc2c1=O
IC50 [2]: > 100 µM

CCOC(=O)CCCn1cnc2ccccc2c1=O
IC50 [2]: > 25 µM

CCOC(=O)CCCn1cc(Br)c2cc(O)c(O)cc2c1=O
IC50 [1]: 11 µM | IC50 [2]: 1 µM

CCOC(=O)CCCOc1nc(Nc2ccc(Br)cc2)nc2cc(OC)c(OC)cc12
IC50 [2]: > 25 µM

CCOC(=O)CCCn1cc(F)c2cc(OC)c(OC)cc2c1=O
IC50 [2]: 20 µM

CCOC(=O)CCCn1cc(Br)c2cc(OC)c(OC)cc2c1=O
IC50 [2]: 51 µM

CCOC(=O)CCCn1cc(F)c2c(F)c(OC)c(OC)cc2c1=O
IC50 [2]: > 100 µM

COc1cc2ccnc(Nc3cccc(Br)c3)c2cc1OC
IC50 [2]: 37 µM

CCOC(=O)CCCn1cc(C#N)c2cc(OC)c(OC)cc2c1=O
IC50 [1]: 10 µM | IC50 [2]: 5 µM

CCOC(=O)CCCn1c(Cl)nc2cc(OC)c(OC)cc2c1=O
IC50 [2]: 48 µM

CCOC(=O)CCCCn1cnc2cc(OC)c(OC)cc2c1=O
IC50 [1]: 8 µM | IC50 [2]: 6 µM

CCOC(=O)CCCN1CNc2ccc(N)cc2C1=O
IC50 [1]: > 100 µM | IC50 [2]: 10 µM

CCOC(=O)CCCn1ccc2cc(OC(C)=O)c(OC(C)=O)cc2c1=O
IC50 [1]: 40 µM

COc1cc2ccnc(Nc3cccc(Cl)c3)c2cc1OC
IC50 [2]: 33 µM

CCOC(=O)CCCn1cnc2cccc(Cl)c2c1=O
IC50 [2]: > 25 µM

CCOC(=O)CCCn1cnc2cc([N+](=O)[O-])ccc2c1=O
IC50 [2]: > 25 µM

CCOC(=O)CCCn1c(Nc2ccccc2)nc2cc(OC)c(OC)cc2c1=O
IC50 [2]: > 25 µM

CCOC(=O)CCCOc1nc(Nc2ccccc2)nc2cc(OC)c(OC)cc12
IC50 [2]: > 25 µM

CCOC(=O)CCCOc1nc(N(C)C)nc2cc(OC)c(OC)cc12
IC50 [2]: > 25 µM

CCOC(=O)CCCn1cnc2cc(N)ccc2c1=O
IC50 [1]: 13 µM | IC50 [2]: 9 µM

CCOC(=O)CCCn1cnc2ccc(N)cc2c1=O
IC50 [1]: > 50 µM | IC50 [2]: 4 µM

CCOC(=O)CCCN1CNc2cc(N)ccc2C1=O
IC50 [1]: > 50 µM | IC50 [2]: 5 µM

COc1cc2ccn(CCCC(=O)O)c(=O)c2cc1OC
IC50 [2]: > 100 µM

CCOC(=O)CCCn1cc(CN)c2cc(OC)c(OC)cc2c1=O
IC50 [1]: 7 µM | IC50 [2]: 13 µM

CCOC(=O)CCCCn1ccc2cc(OC)c(OC)cc2c1=O
IC50 [1]: 22 µM | IC50 [2]: 21 µM

CCCn1c(=O)n(CCCC(=O)OCC)c(=O)c2nccnc21
IC50 [1]: > 25 µM | IC50 [2]: 3 µM

CCOC(=O)CCCn1cnc2cc(Cl)ccc2c1=O
IC50 [2]: > 25 µM

CCOC(=O)CCCn1ccc2ccccc2c1=O
IC50 [1]: > 50 µM | IC50 [2]: 5 µM

CCOC(=O)CCCn1cnc2cc(OC)c(OC)c(N)c2c1=O [listing 1 of 2 here]
IC50 [2]: 15 µM

CCOC(=O)CCCn1cnc2cc(OC)c(OC)c([N+](=O)[O-])c2c1=O
IC50 [1]: > 25 µM | IC50 [2]: 11 µM

CCOC(=O)CCCn1c(Nc2ccc(Br)cc2)nc2cc(OC)c(OC)cc2c1=O
IC50 [2]: > 50 µM

CCOC(=O)CCCn1cnc2cc(F)c(F)cc2c1=O
IC50 [2]: > 25 µM

COc1cc2ccnc(Nc3ccc(Br)cc3)c2cc1OC
IC50 [2]: 38 µM

CCOC(=O)CCCn1cnc2cc(OC)c(OC)cc2c1=O
IC50 [1]: 3 µM | IC50 [2]: 3 µM

CCOC(=O)CCCn1cnc2cc(OC)c(OC)c(NC(C)=O)c2c1=O
IC50 [2]: > 100 µM

CCOC(=O)CCCn1cnc2ccc([N+](=O)[O-])cc2c1=O
IC50 [2]: > 25 µM

CCOC(=O)CCCn1c(N=[N+]=[N-])nc2cc(OC)c(OC)cc2c1=O
IC50 [1]: > 25 µM | IC50 [2]: 14 µM

CCOC(=O)CCn1ccc2cc(OC)c(OC)cc2c1=O
IC50 [2]: 50 µM

CCOC(=O)CCCn1cc(C(C)=O)c2cc(OC)c(OC)cc2c1=O
IC50 [1]: 47 µM | IC50 [2]: 15 µM

CCOC(=O)CCCn1c(N)nc2cc(OC)c(OC)cc2c1=O
IC50 [2]: > 25 µM

COc1cc2ccnc(NCCO)c2cc1OC
IC50 [2]: 55 µM

CNC(=O)CCCn1cc(Br)c2cc(OC)c(OC)cc2c1=O
IC50 [2]: > 100 µM

CCOC(=O)CCCn1cnc2ccc(Br)cc2c1=O
IC50 [2]: > 25 µM

CCOC(=O)CCCn1cnc2cc(O)c(O)cc2c1=O
IC50 [2]: 48 µM

COc1cc2ccnc(Nc3ccccc3)c2cc1OC
IC50 [2]: > 100 µM

CCOC(=O)CCCn1cnc2cc(OC)c(OC)c(N=[N+]=[N-])c2c1=O
IC50 [2]: > 25 µM

CCOC(=O)CCCn1ccc2cc(OC)c(OC)cc2c1=O
IC50 [1]: > 50 µM | IC50 [2]: 5 µM

CCOC(=O)CCCn1cnc2ccc(Cl)cc2c1=O
IC50 [2]: > 25 µM

COc1cc2ccnc(Nc3ccc(Cl)cc3)c2cc1OC
IC50 [2]: 35 µM

CCOC(=O)CCCn1ccc2cc(O)c(O)cc2c1=O
IC50 [1]: 47 µM | IC50 [2]: 2 µM

CCOC(=O)CCCn1cnc2cc(F)ccc2c1=O
IC50 [2]: > 25 µM

CCOC(=O)CCCn1c(Nc2ccc(N=[N+]=[N-])cc2)nc2cc(OC)c(OC)cc2c1=O
IC50 [2]: > 50 µM

CCOC(=O)CCCn1cc([N+](=O)[O-])c2cc(OC)c(OC)cc2c1=O
IC50 [2]: 35 µM

CCOC(=O)CCCOc1nc(Cl)nc2cc(OC)c(OC)cc12
IC50 [2]: 68 µM

CCOC(=O)CCCn1cnc2cc(OC)c(OC)c(Cl)c2c1=O
IC50 [1]: 89 µM | IC50 [2]: 22 µM

CCOC(=O)CCn1cnc2cc(OC)c(OC)cc2c1=O
IC50 [1]: > 25 µM | IC50 [2]: 9 µM

CCOC(=O)CCCn1cnc2ccc(F)cc2c1=O
IC50 [2]: > 25 µM

CCOC(=O)CCCn1cc(N)c2cc(OC)c(OC)cc2c1=O
IC50 [2]: 37 µM

COc1cc2ccn(CCCC(=O)OCCN3CCOCC3)c(=O)c2cc1OC
IC50 [1]: > 100 µM | IC50 [2]: 10 µM

CCOC(=O)CCCn1cnc2cc(OC)c(OC)c(N)c2c1=O [listing 2 of 2 here]
IC50 [1]: > 100 µM | IC50 [2]: 20 µM

Source: ChEMBL document CHEMBL1132644, “Substituted isoquinolines and quinazolines as potential antiinflammatory agents. Synthesis and biological evaluation of inhibitors of tumor necrosis factor alpha” (J Med Chem, 1999)
